Results published in ChEMBL document CHEMBL1122603, “2-Acetylpyridine thiosemicarbazones. 9. Derivatives of 2-acetylpyridine 1-oxide as potential antimalarial agents” (1984).
≈ marks a conversion by molar mass, not a printed value.

Columns and labels:
Plasmodium falciparum [1] = test: In vitro antimalarial potency against chloroquine-sensitive, pyrimethamine-resistant Plasmodium falciparum CAMP; assay type: functional; settings: read-out: ID50 (the source's name)
Method in brief: (§1)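 Semiautomated culture assay on P. falciparum. Stocks were 1 mg/mL in 1:1 DMSO/EtOH, diluted in culture medium as seven 2-fold steps over a 64-fold range, with chloroquine and mefloquine as plate controls. Plates ran 24 h at 37 °C under 5% O2/5% CO2/90% N2, then [G-3H]hypoxanthine was added for 18 h more. Harvested incorporation was read by scintillation counting as the viability index.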

Plasmodium falciparum [2] = test: In vitro antimalarial potency against multidrug-resistant Plasmodium falciparum Vietnam Smith strain; assay type: functional; settings: read-out: ID50 (the source's name); method in brief: as §1
Mus musculus [3] = test: In vivo antimalarial activity against Plasmodium berghei in the mice (Mus musculus) at 320 mg/kg dosage; C=cure; assay type: functional, organism-based; parameters: dose 320 mg/kg
Method in brief: (§2)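 Mortality-based mouse test against the drug-sensitive P. berghei strain KBG 173, run at the Leo Rane Laboratory. Groups of five mice per dose level were scored for cures and for toxic deaths.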

Plasmodium berghei [4] = test: Increase in mean survival time in Plasmodium berghei inoculated mice (Mus musculus) following 40 mg/kg administration; assay type: functional
Mus musculus [5] = test: In vivo antimalarial activity against Plasmodium berghei in the mice (Mus musculus) at 640 mg/kg dosage; assay type: functional; method in brief: as §2
Mus musculus [6] = test: In vivo antimalarial activity against Plasmodium berghei in the mice (Mus musculus) at 80 mg/kg dosage; assay type: functional; method in brief: as §2
Plasmodium berghei [7] = test: Increase in mean survival time in Plasmodium berghei inoculated mice (Mus musculus) following 160 mg/kg administration; assay type: functional
Mus musculus [8] = test: In vivo antimalarial activity against Plasmodium berghei in the mice (Mus musculus) at 320 mg/kg dosage; T= Toxicity; assay type: functional, organism-based; parameters: dose 320 mg/kg; method in brief: as §2
Mus musculus [9] = test: In vivo antimalarial activity against Plasmodium berghei in the mice (Mus musculus) at 640 mg/kg dosage; T= Toxicity; assay type: functional, organism-based; parameters: dose 640 mg/kg; method in brief: as §2
Mus musculus [10] = test: In vivo antimalarial activity against Plasmodium berghei in the mice (Mus musculus) at 80 mg/kg dosage; C=cure; assay type: functional, organism-based; parameters: dose 80 mg/kg; method in brief: as §2
Mus musculus [11] = test: In vivo antimalarial activity against Plasmodium berghei in the mice (Mus musculus) at 160 mg/kg dosage; C=cure; assay type: functional, organism-based; parameters: dose 160 mg/kg; method in brief: as §2
Mus musculus [12] = test: In vivo antimalarial activity against Plasmodium berghei in the mice (Mus musculus) at 640 mg/kg dosage; C=cure; assay type: functional, organism-based; parameters: dose 640 mg/kg; method in brief: as §2
Mus musculus [13] = test: In vivo antimalarial activity against Plasmodium berghei in the mice (Mus musculus) at 320 mg/kg dosage; assay type: functional; method in brief: as §2
Mus musculus [14] = test: In vivo antimalarial activity against Plasmodium berghei in the mice (Mus musculus) at 20 mg/kg dosage; assay type: functional; method in brief: as §2
Mus musculus [15] = test: In vivo antimalarial activity against Plasmodium berghei in the mice (Mus musculus) at 160 mg/kg dosage; assay type: functional; method in brief: as §2
Mus musculus [16] = test: In vivo antimalarial activity against Plasmodium berghei in the mice (Mus musculus) at 40 mg/kg dosage; assay type: functional; method in brief: as §2

Row | Compound | IC50 (Plasmodium falciparum [1]) [µg/mL] | IC50 (Plasmodium falciparum [2]) [µg/mL] | increase in mean survival time (Plasmodium berghei [4]) [days] | increase in mean survival time (Mus musculus [5]) [days] | increase in mean survival time (Mus musculus [6]) [days] | increase in mean survival time (Plasmodium berghei [7]) [days] | cures (mice cured) (Mus musculus [12]) | increase in mean survival time (Mus musculus [13]) [days] | other results
1 | C/C(=N\N=C(/S)N1CCCC1)c1cccc[n+]1[O-] | 0.048 (≈ 0.182 µM) | 0.044 (≈ 0.166 µM) | 0.9 | 5.9 | 1.1 | 1.5 | – | – | cure outcome (Mus musculus [3]): Cures
2 | 3-Aza-bicyclo[3.2.2]nonane-3-carbothioic acid [1-(1-oxy-pyridin-2-yl)-ethylidene]-hydrazide; compound with copper(I) chloride | – | – | -0.3 | 2.4 | – | 1.4 | – | – | –
3 | CCOC(=O)N1CCN(/C(S)=N/N=C(\C)c2cccc[n+]2[O-])CC1 | – | – | 4.7 | – | – | – | – | – | increase in mean survival time (Mus musculus [8]): Toxic; increase in mean survival time (Mus musculus [9]): Toxic; increase in mean survival time (Mus musculus [10]): Cures; increase in mean survival time (Mus musculus [11]): Cures
4 | C/C(=N\N=C(/S)N1CCSCC1)c1cccc[n+]1[O-] | 0.044 (≈ 0.148 µM) | – | 0.1 | 1.5 | – | 0.9 | – | – | –
5 | C/C(=N\N=C(/S)N1CCCCC1C)c1cccc[n+]1[O-] (stereo not drawn) | 0.077 (≈ 0.263 µM) | 0.08 (≈ 0.274 µM) | 2.3 | – | 3.3 | – | Cures | – | cure outcome (Mus musculus [3]): Cures; increase in mean survival time (Mus musculus [11]): Cures
6 | C/C(=N\N=C(/S)N1CC2CCC(CC2)C1)c1cccc[n+]1[O-] | 0.086 (≈ 0.27 µM) | 0.083 (≈ 0.261 µM) | -0.7 | – | 0.1 | 1.1 | Cures | 4.9 | –
7 | CC(N/N=C(\S)N1CCCCCC1)c1cccc[n+]1[O-] (stereo not drawn) | – | – | -0.2 | 3.5 | 0.4 | 0.8 | – | 1.6 | –
8 | CC(N/N=C(\S)N1CC2CCC(CC2)C1)c1cccc[n+]1[O-] (stereo not drawn) | – | – | -0.3 | – | 0.7 | 0.9 | Cures | 2.5 | increase in mean survival time (Mus musculus [14]): -0.1 days
9 | CC(N/N=C(\S)N1CCCC1)c1cccc[n+]1[O-] (stereo not drawn) | – | – | 0.8 | 1.6 | – | 0 | – | – | –
10 | C/C(=N\N=C(/S)N1CCC(C)CC1)c1cccc[n+]1[O-] | 0.074 (≈ 0.253 µM) | 0.073 (≈ 0.25 µM) | 0.6 | – | 2.2 | 2.3 | Cures | 4.2 | –
11 | C/C(=N\N=C(/S)N1CCN(c2ccccn2)CC1)c1cccc[n+]1[O-] | – | – | 0.5 | – | 0.3 | 1.9 | Cures | – | cure outcome (Mus musculus [3]): Cures
12 | CC(N/N=C(\S)N1CCN(c2ccccn2)CC1)c1cccc[n+]1[O-] (stereo not drawn) | – | – | – | 3.4 | – | 0.2 | – | – | –
13 | C/C(=N\N=C(/S)N1CCN(c2ccccc2)CC1)c1cccc[n+]1[O-] | 0.062 (≈ 0.174 µM) | – | 0.1 | 8.3 | 1.7 | 3.5 | – | 9.1 | –
14 | C/C(=N\N=C(/S)N1CC(C)OC(C)C1)c1cccc[n+]1[O-] (stereo not drawn) | 0.041 (≈ 0.133 µM) | 0.046 (≈ 0.149 µM) | 4.9 | – | 6.1 | 6.1 | Cures | – | –
15 | C/C(=N\N=C(/S)N(C)C)c1cccc[n+]1[O-] | 0.054 (≈ 0.227 µM) | 0.078 (≈ 0.327 µM) | – | 6.9 | 0.7 | – | – | – | increase in mean survival time (Mus musculus [15]): 4.2 days; increase in mean survival time (Mus musculus [8]): Toxic; increase in mean survival time (Mus musculus [16]): 2.3 days
16 | CCOC(=O)N1CCN(/C(S)=N/NC(C)c2cccc[n+]2[O-])CC1 (stereo not drawn) | – | – | – | 9 | 6 | 6.6 | – | 8 | increase in mean survival time (Plasmodium berghei [4]; 40 mg/kg): 1.2 days
17 | C/C(=N\N=C(/S)N1CCN(C=O)CC1)c1cccc[n+]1[O-] | – | – | -0.3 | – | – | 0.3 | – | – | increase in mean survival time (Mus musculus [9]): Toxic
18 | CC(N/N=C(\S)N1CCCCC1)c1cccc[n+]1[O-] (stereo not drawn) | – | – | 0.2 | 1.8 | – | 0.2 | – | – | –
19 | C/C(=N\N=C(/S)N1CCCC(C)C1)c1cccc[n+]1[O-] (stereo not drawn) | 0.039 (≈ 0.133 µM) | 0.051 (≈ 0.174 µM) | 1.5 | – | 1.6 | 4.7 | Cures | 1.4 | –
20 | C/C(=N\N=C(/S)N1CCCCC1)c1cccc[n+]1[O-] | – | – | 3.5 | – | 1.3 | 6.3 | Cures | – | cure outcome (Mus musculus [3]): Cures
21 | C/C(=N\N=C(/S)N1CCCCCC1)c1cccc[n+]1[O-] | – | – | 0.9 | 7.1 | 0.7 | 3.1 | – | 4.9 | –
